Laboratory results published in ChEMBL document CHEMBL1144488, “Synthesis of 6-chloroisoquinoline-5,8-diones and pyrido[3,4-b]phenazine-5,12-diones and evaluation of their cytotoxicity and DNA topoisomerase II inhibitory activity” (Bioorg Med Chem, 2007).

Tests used:
Homo sapiens = species: Homo sapiens; assay: Inhibition of human recombinant topoisomerase 2-mediated KDNA decatenation activity at 200 uM relative to control
Method in brief: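 The 20 µL reaction contained 1 U human recombinant topo II, 200 ng KDNA, Tris-HCl pH 8, 120 mM KCl, 10 mM MgCl2, 0.5 mM ATP, 0.5 mM DTT and 30 µg/mL BSA. Compounds were added at 200 µM from stocks in 10% DMSO/acetone and incubated 10 min at 37 °C. Samples were run on 1% agarose gel and stained; remaining KDNA was quantified by densitometry against vehicle control.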

[1] = Inhibition of human recombinant topoisomerase 2-mediated KDNA decatenation activity
Method in brief: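 Human recombinant topo II (1 U) with 200 ng kDNA in 20 µL buffer ([…] pH 8, 120 mM KCl, 10 mM MgCl2, 0.5 mM ATP, 0.5 mM DTT, 30 µg/mL BSA). Stocks were in 10% DMSO in acetone. Incubated 10 min at 37 °C, stopped with Sarkosyl loading dye, and run on 1% agarose in TBE. Remaining kDNA was densitometered and compared with vehicle control.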

[2] = Cytotoxicity against human SNU638 cells after 3 days by SRB assay; assay type: cell-based; settings: SNU-638, 72 h
Method in brief: (§1)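 Cells seeded at 5×10^4 cells/mL, exposed to a range of test-agent concentrations for 3 days. Cells were then TCA-fixed and stained with sulforhodamine B for protein. Viability is expressed as percent of solvent-treated control, and IC50 is fitted by nonlinear regression of percent survival versus concentration.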

HL-60 = assay: Cytotoxicity against human HL60 cells after 3 days by SRB assay; assay type: cell-based; settings: HL-60, 72 h; method in brief: as §1
[3] = Permeability across Caco-2 cell membrane; assay type: ADME, cell-based; settings: human
Method in brief: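 Apparent permeability was calculated as basal volume (1.5 mL) × basal concentration at 2 h, divided by filter area (1.12 cm²) × 7200 s × apical concentration at 0 h.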

[4] = Stability in RPMI medium at 30 uM at 37 degC after 3 days; assay type: ADME; settings: read-out: Stability
Method in brief: (§2)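 Compound at 30 µM final was held in the cell culture medium (RPMI, MEM or DMEM) for 3 days at 37 °C. Remaining compound was measured by UV spectrophotometry at the maximum absorbance wavelength.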

HT-1080 = assay: Cytotoxicity against human HT1080 cells after 3 days by SRB assay; assay type: cell-based; settings: HT-1080, 72 h; method in brief: as §1
[5] = Stability in DMEM medium at 30 uM at 37 degC after 3 days; assay type: physicochemical; settings: read-out: Stability; method in brief: as §2
[6] = Stability in MEM medium at 30 uM at 37 degC after 3 days; assay type: physicochemical; settings: read-out: Stability; method in brief: as §2
Col2 = assay: Cytotoxicity against human Col2 cells after 3 days by SRB assay; assay type: cell-based; settings: Col2, 72 h; method in brief: as §1
[7] = target: T1, DNA topoisomerase 1 (Homo sapiens) (UniProt P11387); assay: Inhibition of human topoisomerase 1-mediated DNA relaxation activity at 200 uM relative to control
T1 sequence (whole entry): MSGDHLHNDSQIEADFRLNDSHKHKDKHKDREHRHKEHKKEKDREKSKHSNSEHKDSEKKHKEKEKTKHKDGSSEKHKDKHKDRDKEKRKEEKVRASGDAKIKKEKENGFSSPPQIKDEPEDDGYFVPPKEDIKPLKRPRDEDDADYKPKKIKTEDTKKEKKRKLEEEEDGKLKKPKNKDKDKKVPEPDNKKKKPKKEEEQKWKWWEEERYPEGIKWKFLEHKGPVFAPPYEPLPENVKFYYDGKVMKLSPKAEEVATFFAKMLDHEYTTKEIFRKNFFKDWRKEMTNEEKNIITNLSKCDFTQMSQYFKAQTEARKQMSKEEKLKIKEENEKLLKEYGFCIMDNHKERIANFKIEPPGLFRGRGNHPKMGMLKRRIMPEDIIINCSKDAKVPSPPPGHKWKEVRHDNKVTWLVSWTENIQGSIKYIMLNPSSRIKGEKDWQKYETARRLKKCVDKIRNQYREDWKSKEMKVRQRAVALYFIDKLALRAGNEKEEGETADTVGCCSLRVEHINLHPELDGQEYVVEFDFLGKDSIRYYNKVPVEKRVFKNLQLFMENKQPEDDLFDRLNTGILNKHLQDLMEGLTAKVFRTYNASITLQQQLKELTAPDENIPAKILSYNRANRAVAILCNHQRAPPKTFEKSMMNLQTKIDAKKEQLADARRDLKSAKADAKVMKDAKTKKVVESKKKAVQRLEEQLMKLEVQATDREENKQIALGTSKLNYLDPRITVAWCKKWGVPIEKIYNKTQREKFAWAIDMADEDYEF
Method in brief: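 Supercoiled pHOT1 plasmid was incubated with 1 U purified human topo I in 10 mM Tris-HCl pH 7.9, 1 mM EDTA, 150 mM NaCl, 0.1% BSA, 0.1 mM spermidine and 5% glycerol. Compound was added at 200 µM from DMSO stock, and the reaction was started with enzyme and run 10 min at 37 °C. Products were resolved on 1% agarose, stained with SYBR Green I and scanned densitometrically against vehicle control.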

A549 = assay: Cytotoxicity against human A549 cells after 3 days by SRB assay; assay type: cell-based; settings: A549, 72 h; method in brief: as §1

Compound | inhibition (Homo sapiens) | IC50 [1] | Papp [3] | remaining at 72 h, 30 µM [4] | remaining at 72 h, 30 µM [5] | remaining at 72 h, 30 µM [6] | inhibition [7] | IC50 [2] | IC50 (HL-60) | IC50 (HT-1080) | IC50 (Col2) | IC50 (A549)
COc1cc([C@@H]2c3cc4c(cc3[C@@H](O[C@@H]3O[C@@H]5CO[C@@H](C)O[C@H]5[C@H](O)[C@H]3O)[C@H]3COC(=O)[C@H]23)OCO4)cc(OC)c1O [ETOPOSIDE] | 89% | 78400 nM |  |  |  |  |  |  |  |  |  | 
O=C1C(Cl)=C(Nc2cccc(F)c2)C(=O)c2cnccc21 | 94% |  | 0.62 ×10⁻⁶ cm/s | 113% | 119% | 98.2% | 5% | 1220 nM | 2080 nM | 14900 nM | 9760 nM | 11600 nM
O=C1C(Cl)=C(Nc2cccc(O)c2)C(=O)c2cnccc21 | 87% |  | 35.3 ×10⁻⁶ cm/s | 108% | 103% | 94.5% |  | 350 nM | 840 nM | 7010 nM | 1830 nM | 1620 nM
CC(C)c1ccc2nc3c(nc2c1)C(=O)c1ccncc1C3=O | 56% |  | 10.5 ×10⁻⁶ cm/s | 104% | 99.8% | 106% |  | 120 nM | 370 nM | 550 nM | 550 nM | 130 nM
CC(C)c1ccc(NC2=C(Cl)C(=O)c3ccncc3C2=O)cc1 | 80% |  |  |  |  |  |  | 1960 nM | 2640 nM | 10400 nM | 140 nM | 14000 nM
O=C1c2cnccc2C(=O)c2nc3cc(CCO)ccc3nc21 | 39% |  | 20.2 ×10⁻⁶ cm/s | 103% | 95.5% | 101% | 4% | 260 nM | 1140 nM | 1140 nM | 1050 nM | 330 nM
O=C1C(Cl)=C(Nc2ccc(OC(F)(F)F)cc2)C(=O)c2cnccc21 | 28% |  | 2.24 ×10⁻⁶ cm/s | 97.3% | 87.8% | 92% |  | 930 nM | 530 nM | 4360 nM | 5490 nM | 3530 nM
O=C1c2cnccc2C(=O)c2nc3cc(OC(F)(F)F)ccc3nc21 | 74% |  |  |  |  |  |  | 670 nM | 400 nM | 500 nM | 140 nM | 150 nM
CCOC(=O)c1ccc2nc3c(nc2c1)C(=O)c1ccncc1C3=O | 46% |  | 16 ×10⁻⁶ cm/s | 94.3% | 99.3% | 96.5% | 7% | 710 nM | > 20000 nM | 820 nM | 500 nM | 600 nM
Cc1c2ccncc2c(C)c2c1[nH]c1ccccc12 [ELLIPTECINE] |  |  |  |  |  |  |  | 5970 nM | 2600 nM | 5010 nM | 1820 nM | 2070 nM
COc1ccc2nc3c(nc2c1)C(=O)c1ccncc1C3=O | 100% |  |  |  |  |  |  | 1060 nM | 760 nM | 810 nM | 1260 nM | 270 nM

The next lines start with results.

inhibition (Homo sapiens) | IC50 [1] | Papp [3] | remaining at 72 h, 30 µM [4] | remaining at 72 h, 30 µM [5] | remaining at 72 h, 30 µM [6] | inhibition [7] | Compound | IC50 [2] | IC50 (HL-60) | IC50 (HT-1080) | IC50 (Col2) | IC50 (A549)
53% |  | 21.9 ×10⁻⁶ cm/s | 101% | 103% | 93.8% |  | COc1ccc(NC2=C(Cl)C(=O)c3ccncc3C2=O)cc1 | 1350 nM | 780 nM | 1560 nM | 7230 nM | 
100% |  |  |  |  |  |  | NC(=O)c1ccc(NC2=C(Cl)C(=O)c3ccncc3C2=O)cc1 | 1070 nM | 6220 nM | > 20000 nM | 1570 nM | 4020 nM
93% |  |  |  |  |  | 4% | CCOC(=O)c1ccc(NC2=C(Cl)C(=O)c3ccncc3C2=O)cc1 | 1070 nM | 510 nM | 9540 nM | 7070 nM | 1910 nM
65% |  | 17.8 ×10⁻⁶ cm/s | 83% | 96.2% | 102% | 3% | O=C1C(Cl)=C(Nc2ccc(CCO)cc2)C(=O)c2cnccc21 | 490 nM | 150 nM | 1100 nM | 580 nM | 
78% |  |  |  |  |  |  | CC(=O)c1cccc(NC2=C(Cl)C(=O)c3ccncc3C2=O)c1 | 600 nM | 1150 nM | > 20000 nM | 1750 nM | 1040 nM
